This note sets out measurements from ChEMBL document CHEMBL1142957, “Total structure and inhibition of tumor cell proliferation of laxaphycins” (J Med Chem, 2007).

Assay [1] concerns CCRF-CEM. In words: Cytotoxicity against drug-sensitive CCRF-CEM cells after 72 hrs. Format: cell-based. Conditions: Homo sapiens. The essentials:
(§1)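 Leukemic lymphoblasts (parent CCRF-CEM, Pgp-overexpressing CEM/VLB100, topo II-altered CEM/VM-1) grown in RPMI 1640 with 10% FCS and antibiotics, 37 °C, 5% CO2. Serial dilutions in medium added to 2 × 10⁵ cells/mL for 3 days, medium not renewed. Survivors counted on a Coulter counter. Triplicate, averaged.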

The nature of assay [2]: Cytotoxicity against vinblastine-resistant CEM/VLB100 cells after 72 hrs. Format: cell-based. Conditions: Homo sapiens, CEM/VLB100, 72 h. The gist of the method:
as §1

Assay [3] is described as follows: Cytotoxicity against teniposide-resistant CEM/VM1 cells after 72 hrs. Format: cell-based. Conditions: Homo sapiens, CEM-VM1, 72 h. The essentials:
as §1

The subject of assay [4] is CCRF-CEM. As to the kind of experiment: Ratio of IC50 for vinblastine-resistant CEM/VLB100 cells over IC50 for drug-sensitive CCRF-CEM cells. Format: functional, Homo sapiens.
Assay [5] deals with CCRF-CEM. In words: Ratio of IC50 for teniposide-resistant CEM/VM1 cells over IC50 for drug-sensitive CCRF-CEM cells. Format: functional, Homo sapiens.
For assay [6], the system named is CCRF-CEM. As to the kind of experiment: Antiproliferative activity against CCRF-CEM cells at 20 uM after 72 hrs. Format: functional, cell-based. As to conditions: Homo sapiens. The essentials: as §1
For assay [7], the system named is DLD-1. In words: Antiproliferative activity against human DLD1 cells at 5 uM after 48 hrs by RRT assay. Format: functional, cell-based. The essentials: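 Adherent lines in supplemented Glutamax MEM, 37 °C, 5% CO2. Seeded 5 × 10³ cells/well, adhered 16 h, then treated 48 h continuously, alone or in combination, in 0.5% DMSO (solvent control). Resazurin 25 µg/mL in MEM added, 1 h at 37 °C, fluorescence 530/590 nm. Survival = % of control after blank subtraction; IC50 from concentration–survival curve. Two independent assays in triplicate.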

Active and inactive are the calls of the source. The calls are words filed in the database; no cut-off is given here.

Regarding `COc1cccc2c1C(=O)c1c(O)c3c(c(O)c1C2=O)C[C@@](O)(C(=O)CO)C[C@@H]3O[C@H]1C[C@H](N)[C@H](O)[C@H](C)O1` [DOXORUBICIN], the half-maximal inhibitory concentration (IC50) (in general, the concentration at which inhibition is half-maximal) in assay [1] amounted to 0.06 µM; in assay [2], 3.71 µM; in assay [3], 0.55 µM. Besides, the entries for the “Ratio IC50” value in assay [4] and in assay [5] were 62 and 9, respectively.

As for `C/C=C1/NC(=O)[C@H](CCO)NC(=O)C[C@@H](CCCCC)NC(=O)CNC(=O)[C@H](CC(C)C)NC(=O)[C@@H]([C@@H](C)CC)NC(=O)[C@H]([C@@H](C)CC)NC(=O)[C@@H](CC(C)C)NC(=O)[C@@H](Cc2ccccc2)NC(=O)[C@H](CCO)NC(=O)[C@@H]2C[C@@H](O)CN2C1=O` [LAXAPHYCIN A], the IC50 in assay [1], in assay [2] and in assay [3] was over 20 µM each time. In addition, the outcome in assay [6] and in assay [7] was inactive.

Take `CCCCCCC[C@@H]1CC(=O)N[C@@H](C(C)C)C(=O)N[C@H]([C@@H](O)C(C)C)C(=O)N[C@@H](C)C(=O)N[C@H](CC(C)C)C(=O)N[C@@H](CCC(N)=O)C(=O)N(C)[C@@H]([C@@H](C)CC)C(=O)N[C@H]([C@@H](O)C(N)=O)C(=O)N[C@@H]([C@@H](C)O)C(=O)N2CCC[C@H]2C(=O)N[C@H](CC(C)C)C(=O)N[C@@H]([C@@H](C)O)C(=O)N1` [LAXAPHYCIN B2]: the figures for the half-maximal inhibitory concentration (IC50) in assay [1], in assay [2] and in assay [3] were 4.15 µM, 3.33 µM and 4.14 µM, respectively. The “Ratio IC50” value in assay [4] worked out at 0.8; in assay [5] it was 1.
